ARFGAP1 inhibitor = inhibitors of rat ARFGAP1 GAP activity, primary screen, biochemical, fluorescence polarization, GDP tracer; Arfgap1-stimulated ARF1 GTP hydrolysis, GDP FP detection; inhibition, % at 16.5 µM; 360,000 tested, 0.26% active;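 active means inhibition above a per-plate limit, mean inhibition of low control wells plus 3 SD, cut at about 25% in these data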;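 further: 0% = DMSO wells with enzyme and 100% = wells lacking Arfgap1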
Target sequence (Q62848 1-136 limits assumed): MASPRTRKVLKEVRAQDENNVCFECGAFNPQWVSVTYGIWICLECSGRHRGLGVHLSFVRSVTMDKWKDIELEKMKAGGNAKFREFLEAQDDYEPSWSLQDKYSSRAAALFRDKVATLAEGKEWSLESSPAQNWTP
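material = rat Arfgap1 catalytic domain, aa 1-136 | also added = human ARF1(Δ1-17)-GTP substrate | compound dosing = one concentration, 16.5 µM, DMSO 1.26% | times = GTP hydrolysis reaction 2 h at 25 °C | measured by = FP, GDP Alexa 633 tracer displaced from anti-GDP antibody, 620/688 nm | evaluation = percent inhibition of Arfgap1-stimulated GTP hydrolysis | replication = single well per compound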
ASAP1 inh = inhibitors of human ASAP1 ArfGAP activity, primary screen, biochemical, fluorescence polarization | Arf-GAP with SH3 domain, ANK repeat and PH domain-containing protein 1 (Homo sapiens), … | ASAP1-stimulated ARF1 GTP hydrolysis, GDP FP detection | inhibition, % at 16.5 µM | 360,000 tested, 0.19% active; in the data active means inhibition above about 25%;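 further: 0% = vehicle with enzyme and substrate and 100% = no enzyme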
PAFAH1B2 FP inh = PAFAH1B2 enzyme inhibitors, primary screen, biochemical, fluorescence polarization, human. recombinant PAFAH1B2, FP-rhodamine activity probe. inhibition, % at 3.39 µM. 340,000 tested, 1.2% active;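 active means inhibition above the mean of all tested compounds plus 3 SD, cut at about 24% in these data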;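 further: 0% = enzyme with DMSO and 100% = wells lacking PAFAH1B2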
Target sequence (P68402 whole entry, looked up): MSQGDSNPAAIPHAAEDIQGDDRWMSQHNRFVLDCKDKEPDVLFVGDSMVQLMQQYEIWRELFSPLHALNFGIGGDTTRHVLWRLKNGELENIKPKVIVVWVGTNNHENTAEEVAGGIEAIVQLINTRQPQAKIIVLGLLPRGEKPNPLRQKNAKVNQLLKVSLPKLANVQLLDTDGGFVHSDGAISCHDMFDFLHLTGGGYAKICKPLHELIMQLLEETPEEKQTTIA
PAFAH2 inh = PAFAH2 enzyme inhibitors, primary screen, biochemical, fluorescence polarization, human; Platelet-activating factor acetylhydrolase 2, cytoplasmic (Homo sapiens), Q99487; recombinant PAFAH2, FP-rhodamine activity probe; inhibition, % at 3.39 µM; 340,000 tested, 0.99% active;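 active means inhibition above the mean over all tested compounds plus 3 SD, cut at about 30% in these data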;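 further: inhibitors block probe labeling of enzyme so polarization drops; 0% = enzyme with DMSO and 100% = wells lacking PAFAH2 protein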
pPAFAH inh = pPAFAH enzyme inhibitors, primary screen, biochemical, fluorescence polarization, human; Platelet-activating factor acetylhydrolase (Homo sapiens), Q13093; recombinant pPAFAH, FP-rhodamine probe fluorescence polarization; AID 463082, 2010; inhibition, % at 3.39 µM; 330,000 tested, 1.5% active;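 active means inhibition above the mean inhibition across the screen plus 3 SD, cut at about 25% in these data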;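 further: inhibitors block binding of the rhodamine activity-based probe so polarization drops; 0% = enzyme with DMSO and 100% = wells lacking pPAFAH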
PAFAH1B3 FP inh = PAFAH1B3 enzyme inhibitors, primary screen, biochemical, fluorescence polarization, human; Platelet-activating factor acetylhydrolase IB subunit alpha1 (Homo sapiens), Q15102; 340,000 tested, 0.28% active; recombinant PAFAH1B3, FP-rhodamine probe; inhibition, % at 3.39 µM; AID 492972, 2010;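 active means inhibition above the screen-wide average of all tested compounds plus 3 SD, cut at about 25% in these data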;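 further: 0% = enzyme with DMSO only and 100% = wells lacking PAFAH1B3 protein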
Target sequence (Q15102 whole entry, looked up): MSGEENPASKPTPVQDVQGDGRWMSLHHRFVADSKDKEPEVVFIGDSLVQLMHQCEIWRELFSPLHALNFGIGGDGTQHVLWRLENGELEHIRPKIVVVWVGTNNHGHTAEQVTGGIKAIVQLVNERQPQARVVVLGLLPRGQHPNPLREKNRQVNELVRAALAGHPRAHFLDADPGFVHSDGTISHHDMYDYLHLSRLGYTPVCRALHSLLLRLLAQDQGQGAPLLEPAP
* = called active by the depositor; . = not tested or not shown. Compounds with a hit are over-represented: about 2.7% of the library has one in this group of screens.

SMILES	ARFGAP1 inhibitor	ASAP1 inh	PAFAH1B2 FP inh	PAFAH2 inh	pPAFAH inh	PAFAH1B3 FP inh
O=c1[nH]n2c(=O)c3c([nH]c2c1N=Nc1cccc(C(F)(F)F)c1)CCCC3	-2	8	30*	24	28*	16
Cc1ccc(CNS(=O)(=O)c2ccc(CN3C(=O)c4cccnc4C3=O)s2)o1	0	-1	4	-2	4	5
c1ccc(OCCOCCN2CCOCC2)cc1	-9	-6	-2	2	-6	6
Cc1c(Cl)cccc1NC(=S)NC(=O)c1ccccc1	16	-3	.	.	.	.
CC1=C(C#N)c2nc(N)c(C#N)c(C)c2/C1=C\c1ccc(OCC(=O)O)c(Cl)c1	8	0	2	18	32*	8
O=C(CC1SC(=O)N(c2ccccc2)C1=O)Nc1ccc(Br)cc1 (stereo not given)	9	10	.	.	32*	.
O=C(O)c1[nH]c2ccccc2c1C(c1cc(Br)ccc1O)c1c(C(=O)O)[nH]c2ccccc12	-27	-19	94*	13	15	3
Cc1ccc(Nc2nc(-c3c(C)nc4ncccn34)cs2)cc1	8	0	4	5	18	7
CC(=O)Nc1ccc(S(=O)(=O)N(C)CC(=O)OCC(=O)NNC(=O)c2ccccc2F)cc1	-8	-3	1	-4	2	-3
Nc1c(S(=O)(=O)c2cccc(Cl)c2)c2nc3ccccc3nc2n1/N=C/c1ccc(O)c(O)c1	.	.	.	.	71*	.
C=CC(=O)NC1CCCCN(C)C1=O (stereo not given)	-5	-5	.	.	.	.
Cc1ccc(S(=O)(=O)Nc2ccc(NC(=O)CN3CCCCC3)c(Cl)c2)cc1	13	10	8	3	26*	10
COC(=O)c1c(NC(=O)COC(=O)CCNS(=O)(=O)c2ccc(NC(C)=O)cc2)sc(C)c1C	-4	-11	-4	-2	9	-1
Cc1nc(SCCC(=O)O)c2cc(-c3ccccc3)sc2n1	8	-15	50*	-2	2	-3
Cc1ccc(C2CC(=O)NC(SCc3ccccc3)=C2C#N)cc1 (stereo not given)	-2	-3	8	0	30*	5
O=C(Nc1nc2ccc(S(=O)(=O)N3CCCCC3)cc2s1)c1ccncc1	1	-14	30*	-2	0	6
CC(C(=O)NCCS(=O)(=O)c1ccc(Cl)cc1)S(=O)(=O)c1ccc(Cl)cc1 (stereo not given)	8	-13	14	5	0	9
CS(=O)(=O)N(Cc1ccccc1Cl)c1ccc(C(=O)NCc2ccccn2)cc1	-1	-13	-4	-2	6	4
Cc1ccccc1Nc1nc(NCc2ccco2)c2ccccc2n1	2	-2	0	6	-2	-1
CCOC(=O)N1CCC(N2CCN(S(=O)(=O)c3ccc(Cl)cc3)CC2)CC1	9	-2	29*	5	0	0
CC(=O)c1cc(O)c2ccccc2c1O	-10	-12	11	20	26*	19
CCOc1ccc(S(=O)(=O)Nc2ncn[nH]2)cc1	5	2	1	-1	7	-5
CC1=C(C#N)C(=O)N(C2CCS(=O)(=O)C2)C(=O)/C1=C\c1ccco1 (stereo not given)	.	.	.	.	93*	.
Cc1cc(Br)c2nc(-c3ccc(F)cc3)c(Cc3cccc(Cl)c3)n2c1	12	1	.	.	.	.
CCCN1CCCCC(NC(=O)COCc2ccccc2)C1=O (stereo not given)	-3	-13	.	.	.	.
SMILES	ARFGAP1 inhibitor	ASAP1 inh	PAFAH1B2 FP inh	PAFAH2 inh	pPAFAH inh	PAFAH1B3 FP inh
COc1cccc(CNC(=O)[C@H]2CCCN2C(=O)[C@H]2CCCN2C(=O)c2ccc(C)c(C)c2)c1	-8	2	.	.	.	.
COc1ccc(S(=O)(=O)NCCCCC(=O)O)cc1C(=O)O	-13	8	0	-6	4	-5
Cc1ccc(N=C2NC(=O)/C(=C/c3cccn3C)S2)cc1C	-2	-4	.	.	17	.
C[C@@H]1COc2cccc(N3CCCC3)c2S(=O)(=O)N1	-1	6	.	.	.	.
CN1CCN(C(=O)CCCN2C(=O)/C(=C/c3ccccc3)SC2=S)CC1	9	-14	-2	2	-6	2
Cc1ccc(N2C3=C(C(=O)CC(C)(C)C3)C(c3cn(C)nc3C)C3=C2CC(C)(C)CC3=O)cc1	7	-11	6	4	27*	1
COc1ccc(N(C)S(=O)(=O)c2cccc(C(=O)N3CCN(Cc4ccc5c(c4)OCO5)CC3)c2)cc1	6	-5	2	-4	.	9
O=C(O)Cc1ccc2c(c1)N(S(=O)(=O)c1cccc(C(F)(F)F)c1)CC(C(=O)O)O2 (stereo not given)	5	0	27*	2	-2	-5
CC(C)C[C@H]1COc2cc(Br)ccc2S(=O)(=O)N1Cc1ccc(F)cc1F	8	7	.	.	.	.
Cc1ccc(NC(=O)CSc2nc(O)cc(=O)n2-c2ccc(C)cc2)cc1	8	-14	-2	0	-9	-6
CCOc1ccc2nc(NC(=O)CSc3nc4c(c(=O)n(C)c(=O)n4C)n3C(C)C)sc2c1	13	16	2	-2	-3	1
COc1cc(NC(=O)CSCc2ccc(Cl)cc2Cl)c(C(=O)O)cc1OC	-2	-3	2	11	1	-2
O=C(NNC(=O)c1cc2ccccc2cc1O)Nc1ccc(F)cc1F	-3	-7	6	-8	26*	29*
CCCn1cc(C(=O)Nc2ccc(Oc3cccnc3)cc2)c2ccccc21	7	-3	.	.	.	.
O=C(Nc1cccc(NC(=O)c2c(F)cccc2F)n1)c1c(F)cccc1F	25*	14	4	13	-5	11
CCCCCCCCn1c(=O)c(C(=O)OCC)c(O)c2ccccc21	1	-4	24*	2	5	9
O=C(Cc1ccccc1)NCCSCc1ccc(Cl)cc1	5	8	29*	5	24	12
O=S1(=O)CCOC[C@H](Cc2ccccc2)N1Cc1ccc(F)cc1	10	4	33*	0	-8	5
COc1ccc(-c2cccc3c4c([nH]c23)[C@@H]2C[C@H]3[C@@H](C(=O)N2CC4)[C@H](C)ON3C)cc1	-5	4	.	.	.	.

Assay outcomes (PubChem)
